Laboratory results reported in ChEMBL document CHEMBL4837217, “Design, synthesis, in vitro and in vivo biological evaluation of pyranone-piperazine analogs as potent antileishmanial agents” (Eur J Med Chem, 2021).
Active and inactive are the calls of the source. The rule behind the calls is not given here.

Columns and labels:
Leishmania donovani [1] = assay: Induction of apoptosis in Leishmania donovani MHOM/IN/80/Dd8 promastigotes assessed as increase in cytochrome c release by measuring decrease in cytochrome c level in mitochondria at 50 uM incubated for 12 to 72 hrs by Western blot analysis; format: functional, organism-based; conditions: time 12-72 hrs
Summary of the method: (§1)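 Promastigotes treated with 50 µM for 12, 24, 48 and 72 h, then washed in PBS. Cell fractionation buffer applied 10 min on ice, cells homogenized, centrifuged 10,000 × g for 25 min at 4 °C. Cytosolic and mitochondrial fractions immunoblotted for cytochrome c. Loading controls were actin (cytosol) and COX-4 (mitochondria).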

Leishmania donovani [2] = assay: Antileishmanial activity against amastigote stage of Leishmania donovani MHOM/IN/80/Dd8 harboring luciferase gene infected in mouse J774 cells assessed as parasite growth inhibition incubated for 72 hrs by Steady-Glo reagent based luciferase assay; format: functional, organism-based; conditions: MHOM/IN/80/Dd8, J774, 72 h
Summary of the method: (§2)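 J774 murine macrophages, 4 × 10⁴ cells/well in RPMI with 10% FBS for 24 h, are infected for 24 h at 37 °C, 5% CO₂ with stationary-phase luciferase-transfected L. donovani Dd8 promastigotes at a 1:8 macrophage:parasite ratio. Compounds are dissolved in DMSO. Luminescence is read after Steady-Glo is added in PBS. IC₅₀ is taken from a four-parameter Hill nonlinear regression. Miltefosine is the reference.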

Leishmania donovani [3] = assay: Antileishmanial activity against log phase of Leishmania donovani MHOM/IN/80/Dd8 promastigotes assessed as reduction in cell viability by MTT assay; format: functional, organism-based; conditions: time 12-72 hrs, TDE = time-dependent effect
Leishmania donovani [4] = assay: Induction of apoptosis in Leishmania donovani MHOM/IN/80/Dd8 promastigotes assessed as increase in cytochrome c release by measuring increase in cytochrome c level in cytosol at 50 uM incubated for 12 to 72 hrs by Western blot analysis; format: functional, organism-based; conditions: time 12-72 hrs; summary of the method: as §1
Splenocyte = assay: Immunomodulatory activity in BALB/c mouse infected with Leishmania donovani amastigotes assessed as increase in IL-12 level in splenocytes supernatants at 50 mg/kg, ip for 5 days; format: functional, organism-based; conditions: time 5.0 day
Leishmania donovani [5] = assay: Induction of mitochondrial membrane potential dysfunction in Leishmania donovani MHOM/IN/80/Dd8 promastigotes assessed as cells with mitochondrial depolarization at 50 uM incubated for 48 hrs by JC1 staining based flow cytometry (reference value: 3.63%); format: functional
Summary of the method: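 Promastigotes (1 × 10^6 cells/mL) exposed to 50 µM for 24–72 h, or to IC50 for 72 h. CCCP (50 µM final) served as depolarization positive control. Cells washed, stained with JC-1 (2 µM final) 30 min at 37 °C, 5% CO2. Red-to-green fluorescence shift measured by flow cytometry.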

Leishmania donovani [6] = assay: Antileishmanial activity against amastigote stage of Leishmania donovani MHOM/IN/80/Dd8 harboring luciferase gene infected in mouse J774 cells assessed as parasite killing at 50 to 100 uM incubated for 72 hrs by Steady-Glo reagent based luciferase assay; format: functional; conditions: dose 50-100 µM; summary of the method: as §2
Leishmania donovani [7] = assay: Antileishmanial activity against amastigote stage of Leishmania donovani MHOM/IN/80/Dd8 harboring luciferase gene infected in mouse J774 cells assessed as parasite growth inhibition at 50 uM incubated for 72 hrs by Steady-Glo reagent based luciferase assay; format: functional; conditions: MHOM/IN/80/Dd8, J774; summary of the method: as §2
Leishmania donovani [8] = assay: Induction of apoptosis in Leishmania donovani MHOM/IN/80/Dd8 promastigotes assessed as late apoptotic cells at 50 uM measured after 48 hrs by Alexa fluor488-AnnexinV/PI staining based FACSCalibur flow cytometry analysis (reference value: 0.7%); format: functional
Leishmania donovani [9] = assay: Antileishmanial activity against Leishmania donovani MHOM/IN/80/Dd8 infected in BALB/c mouse assessed as reduction in intracellular amastigote burden in liver at 50 mg/kg, ip for 5 days and measured at 1 week post-treatment by Giemsa staining based assay relative to control; format: functional; conditions: MHOM/IN/80/Dd8, ip, 288 h, time 12 day
Summary of the method: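 Female BALB/c mice (20–25 g), 5/group, infected iv with 2 × 10^7 stationary-phase L. donovani promastigotes. Infection confirmed at 2 wk, then 50 mg/kg ip daily for 5 consecutive days. Vehicle was 5% DMSO. Sacrificed day 7 post-treatment. Giemsa-stained liver/spleen impression smears counted as amastigotes/1000 nucleated cells, expressed as LDU (amastigotes per nucleated cell × organ weight in mg), compared with untreated infected controls.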

N#Cc1c(N2CCN(c3ccccc3O)CC2)cc(-c2ccccc2)oc1=O
Activity (Leishmania donovani [1]): Active | IC50 (Leishmania donovani [2]): 11.1 µM | Activity (Leishmania donovani [3]): Tde | Activity (Leishmania donovani [4]): Active | Activity (Splenocyte): inactive | Activity (Leishmania donovani [5]): 54.1% | Activity (Leishmania donovani [6]): >89% | inhibition at 50 µM (Leishmania donovani [7]): 95.7% | Activity (Leishmania donovani [8]): 2.3% | inhibition in vivo at 50 mg/kg (Leishmania donovani [9]): 67.3%
